In ChEMBL document CHEMBL2401724, “Synthesis and structure--activity relationships of N²-alkylated quaternary β-carbolines as novel antitumor agents” (Eur J Med Chem, 2013):

Assays:
[1] = system: BGC-823; test: Cytotoxicity against human BGC823 cells by MTT assay; format: functional, cell-based
Method in brief: (§1)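 Cell lines were cultured in 96-well microtitre plates at 37 °C in humidified 5% CO₂. Compounds were dissolved in DMSO, at ≤2% (v/v) final in the growth medium. Viability was read by MTT staining, expressed relative to untreated cells.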

[2] = system: MCF7; test: Cytotoxicity against human MCF7 cells by MTT assay; format: functional, cell-based; method in brief: as §1
[3] = system: 769-P; test: Cytotoxicity against human 769-P cells by MTT assay; format: functional, cell-based; method in brief: as §1
[4] = system: HepG2; test: Cytotoxicity against human HepG2 cells by MTT assay; format: functional, cell-based; method in brief: as §1
[5] = system: SK-OV-3; test: Cytotoxicity against human SKOV3 cells by MTT assay; format: functional, cell-based; method in brief: as §1
[6] = Cytotoxicity against human ECA109 cells by MTT assay; format: functional, cell-based; conditions: ECa-109; method in brief: as §1
[7] = system: CWR22R; test: Cytotoxicity against human 22Rv1 cells by MTT assay; format: functional, cell-based; method in brief: as §1
[8] = system: HT-29; test: Cytotoxicity against human HT-29 cells by MTT assay; format: functional, cell-based; method in brief: as §1
[9] = Cytotoxicity against mouse LLC cells by MTT assay; format: functional, cell-based; conditions: Lewis lung carcinoma; method in brief: as §1
[10] = system: A-375; test: Cytotoxicity against human A375 cells by MTT assay; format: functional, cell-based; method in brief: as §1
[11] = Acute toxicity in ip dosed C57BL/6 mouse after 14 days; format: organism-based; conditions: in vivo
Method in brief: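 C57BL/6 mice (9–12 weeks, 18–22 g), single i.p. dose; watched continuously for 2 h, intermittently over 24 h, then occasionally to day 14 for behaviour, deaths and delayed effects. Survivors killed at day 14; heart, liver, kidneys inspected macroscopically, early deaths also examined. LD50 derived graphically.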

[12] = Antitumor activity against mouse Sarcoma 180 cells allografted in mouse assessed as tumor growth inhibition at 30 mg/kg, ip qd administered for 7 days measured after 21 days relative to control; conditions: Sarcoma-180, ip, read-out: TGI
[13] = system: Lewis lung carcinoma cell line; test: Antitumor activity against mouse LLC cells allografted in mouse assessed as tumor growth inhibition at 30 mg/kg, ip qd administered for 7 days measured after 21 days relative to control; conditions: read-out: TGI

| Structure (SMILES) | IC50 [1] [µM] | IC50 [2] [µM] | IC50 [3] [µM] | IC50 [4] [µM] | IC50 [5] [µM] | IC50 [6] [µM] | IC50 [7] [µM] | IC50 [8] [µM] | IC50 [9] [µM] | IC50 [10] [µM] | LD50 at 336 h [11] [mg/kg] | inhibition in vivo at 30 mg/kg [12] [%] | inhibition in vivo at 30 mg/kg [13] [%] |
| --- | --- | --- | --- | --- | --- | --- | --- | --- | --- | --- | --- | --- | --- |
| O=[N+]([O-])c1ccc(C[n+]2ccc3c4ccccc4n(CCCc4ccccc4)c3c2)cc1 | 39.7 | 24.5 | 8.3 | 19.9 | 17.4 | 7.6 | 5.6 | 12.6 | 2.2 | 12.3 | – | – | – |
| c1ccc(CCCn2c3ccccc3c3cc[n+](CCc4ccccc4)cc32)cc1 | 10.4 | 12.5 | 14 | 14 | 8.4 | 8.1 | 4 | 3.3 | < 2 | 12.2 | – | – | – |
| c1ccc(CCCn2c3ccccc3c3cc[n+](CCCc4ccccc4)cc32)cc1 | 9.4 | 3.7 | 3.3 | 4 | 10.8 | 5.3 | 4.9 | 3.4 | < 2 | 3.2 | – | – | – |
| c1ccc(CCCn2c3ccccc3c3cc[n+](Cc4ccccc4)c(-c4ccccc4)c32)cc1 | < 2 | 3.7 | 3 | 4.8 | < 2 | 5.1 | 3.7 | 10.8 | < 2 | 5.9 | – | – | – |
| c1ccc(CCCn2c3ccccc3c3cc[n+](Cc4ccccc4)c(-c4ccsc4)c32)cc1 | 4 | 29.2 | 14.6 | 36.7 | 14.6 | 27.2 | 8.4 | 31.3 | 3.1 | 27.9 | – | – | – |
| Cn1c2ccccc2c2cc[n+](Cc3ccccc3)cc21 | 13.2 | > 100 | 22.5 | > 100 | 55.2 | 95.9 | 8.4 | 59.1 | 8.4 | 37.3 | – | – | – |
| CCn1c2ccccc2c2cc[n+](Cc3ccccc3)cc21 | > 100 | > 100 | 38.5 | > 100 | 27.6 | 36.7 | 5.6 | > 100 | 5.1 | 54.3 | – | – | – |
| CC(C)n1c2ccccc2c2cc[n+](Cc3ccccc3)cc21 | 61.5 | 54.8 | 30.8 | 58.7 | 6.6 | 7.6 | 3.6 | > 100 | < 2 | 24.5 | – | – | – |
| C=CCn1c2ccccc2c2cc[n+](Cc3ccccc3)cc21 | > 100 | 72.6 | 21.9 | 67.8 | 12.6 | 21.4 | < 2 | > 100 | 4.6 | 11.3 | – | – | – |
| CCCCn1c2ccccc2c2cc[n+](Cc3ccccc3)cc21 | 68.1 | 34.1 | 19.8 | 29 | 4.7 | 8.6 | < 2 | 83.8 | < 2 | 19.6 | – | – | – |
| CC(C)Cn1c2ccccc2c2cc[n+](Cc3ccccc3)cc21 | 60.7 | 39.2 | 11.6 | 36.6 | 27.7 | 35.7 | 9.6 | 87.7 | 8 | 28.4 | – | – | – |
| CCCCCCn1c2ccccc2c2cc[n+](Cc3ccccc3)cc21 | 5.2 | 11.1 | 2.7 | 13.9 | 7.3 | 13.9 | < 2 | 16 | < 2 | 6.8 | – | – | – |
| CCCCCCCCn1c2ccccc2c2cc[n+](Cc3ccccc3)cc21 | 2.5 | 4.1 | < 2 | 6.5 | 3.2 | 5.1 | 2.9 | 10.9 | < 2 | 3.1 | – | – | – |
| Fc1ccc(Cn2c3ccccc3c3cc[n+](Cc4ccccc4)cc32)cc1 | 6.3 | 17.8 | 6 | 23.4 | 10.5 | 35.4 | 3.5 | 28.9 | < 2 | 4.7 | – | – | – |
| Clc1cccc(Cn2c3ccccc3c3cc[n+](Cc4ccccc4)cc32)c1 | 20.3 | 20.3 | 3.5 | 16.5 | 7.9 | 23.3 | 4.2 | 26.9 | < 2 | 7 | – | – | – |
| COc1ccc(Cn2c3ccccc3c3cc[n+](Cc4ccccc4)cc32)cc1.[Br-] | 17.8 | 18.7 | 7.6 | 15.9 | 19.9 | 54.3 | 4.8 | 19.2 | 4.2 | 9.5 | 19.5 | – | – |
| C[n+]1ccc2c3ccccc3n(CCCc3ccccc3)c2c1 | 40.6 | 75.6 | 19.9 | 90.8 | > 100 | 60 | 4.3 | 97.3 | 2.4 | 41.5 | – | – | – |
| CC[n+]1ccc2c3ccccc3n(CCCc3ccccc3)c2c1 | 88 | 98.7 | 34.2 | 92.1 | > 100 | 55.5 | 2.5 | 54.2 | 4.3 | 45.1 | – | – | – |
| CCCC[n+]1ccc2c3ccccc3n(CCCc3ccccc3)c2c1 | 15.4 | 38.7 | 13.4 | 45.5 | 15.8 | 41.5 | 3.4 | 62.7 | < 2 | 12.2 | – | – | – |
| CCCCCC[n+]1ccc2c3ccccc3n(CCCc3ccccc3)c2c1 | 2.3 | 3.9 | 2.5 | 4.3 | < 2 | 2.5 | 2.2 | 2.3 | < 2 | 2.9 | – | – | – |
| CCCCCCCC[n+]1ccc2c3ccccc3n(CCCc3ccccc3)c2c1 | 7.4 | 2.9 | < 2 | 4.7 | 5.9 | 22.8 | 4.3 | 18.6 | < 2 | < 2 | – | – | – |
| CCCCCCCCCC[n+]1ccc2c3ccccc3n(CCCc3ccccc3)c2c1 | 57 | < 2 | < 2 | < 2 | 57 | 23.2 | 6.9 | 31.3 | 15.7 | < 2 | – | – | – |
| O=P1(N(CCCl)CCCl)NCCCO1 (stereo not drawn) [CYCLOPHOSPHAMIDE ANHYDROUS] | – | – | – | – | – | – | – | – | – | – | – | 85.6 | 87.3 |
